Experimental findings from ChEMBL document CHEMBL4387724, “2-Pyridineformamide N(4)-ring incorporated thiosemicarbazones inhibit MCF-7 cells by inhibiting JNK pathway” (Bioorg Med Chem Lett, 2019) are described below.

SMILES strings stand for the structures.

The subject of assay [1] is HeLa. The assay can be described thus: Cytotoxicity against human HeLa cells assessed as reduction in cell growth at 10 uM incubated for 72 hrs by MTT assay relative to control. The format is functional. To be noted: read-out: GI. The essentials:
(§1)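 Cells grown in DMEM with 10% FBS and penicillin-streptomycin at 37 °C, 5% CO2, seeded at 3000 cells/well and attached overnight. Screening series given at 1, 3, 10, 100 μM; follow-up agent at 100 nM–3 μM; both 72 h, with 0.1% DMSO vehicle. MTT (5 mg/mL stock) added for 3 h at 37 °C, formazan dissolved in DMSO, absorbance read at 570 nm. Viability expressed as % of DMSO-treated wells from replicates.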
(Tetrazolium assays rely on reduction of a dye to a coloured formazan, in cell work by metabolically active cells.)

Assay [2] concerns A-375. The assay can be described thus: Cytotoxicity against human A375 cells assessed as reduction in cell growth at 30 uM incubated for 72 hrs by MTT assay relative to control. The format is functional. To be noted: A-375, 72 h, read-out: GI.
The test system of assay [3] is A-431. The assay can be described thus: Cytotoxicity against human A431 cells assessed as reduction in cell growth at 1 uM incubated for 72 hrs by MTT assay relative to control. The format is functional. To be noted: A-431, 72 h, read-out: GI. The procedure, abridged: as §1
Assay [4] has as its system A-431. The assay can be described thus: Cytotoxicity against human A431 cells assessed as reduction in cell growth at 30 uM incubated for 72 hrs by MTT assay relative to control. The format is functional. To be noted: A-431, 72 h, read-out: GI.
Assay [5] has as its system MCF7. The assay can be described thus: Cytotoxicity against human MCF7 cells assessed as reduction in cell growth at 100 uM incubated for 72 hrs by MTT assay relative to control. The settings on record: MCF7, 72 h, read-out: GI. The format is functional. The essentials:
as §1

For assay [6], the system named is HeLa. The assay can be described thus: Cytotoxicity against human HeLa cells assessed as reduction in cell growth at 100 uM incubated for 72 hrs by MTT assay relative to control. The format is functional. The settings on record: read-out: GI. The procedure, abridged: as §1
The subject of assay [7] is MCF7. The assay can be described thus: Cytotoxicity against human MCF7 cells assessed as reduction in cell growth at 3 uM incubated for 72 hrs by MTT assay relative to control. The format is functional. To be noted: MCF7, 72 h, read-out: GI. The procedure, abridged:
as §1

The test system of assay [8] is A-375. The assay can be described thus: Cytotoxicity against human A375 cells assessed as reduction in cell growth at 3 uM incubated for 72 hrs by MTT assay relative to control. The format is functional. To be noted: A-375, 72 h, read-out: GI. The procedure, abridged: as §1
In assay [9] the test system is HeLa. The assay can be described thus: Cytotoxicity against human HeLa cells assessed as reduction in cell growth incubated for 72 hrs by MTT assay. The format is functional, cell-based. The essentials: as §1
The test system of assay [10] is A-375. The assay can be described thus: Cytotoxicity against human A375 cells assessed as reduction in cell growth at 10 uM incubated for 72 hrs by MTT assay relative to control. The format is functional. The settings on record: A-375, 72 h, read-out: GI. The procedure, abridged: as §1
Assay [11] concerns A-431. The assay can be described thus: Cytotoxicity against human A431 cells assessed as reduction in cell growth at 100 uM incubated for 72 hrs by MTT assay relative to control. To be noted: A-431, 72 h, read-out: GI. The format is functional. The essentials: as §1
For assay [12], the system named is HeLa. The assay can be described thus: Cytotoxicity against human HeLa cells assessed as reduction in cell growth at 30 uM incubated for 72 hrs by MTT assay relative to control. The format is functional. The settings on record: read-out: GI.
Assay [13] deals with A-375. The assay can be described thus: Cytotoxicity against human A375 cells assessed as reduction in cell growth at 100 uM incubated for 72 hrs by MTT assay relative to control. The settings on record: A-375, 72 h, read-out: GI. The format is functional. The essentials: as §1
In assay [14] the test system is A-375. The assay can be described thus: Cytotoxicity against human A375 cells assessed as reduction in cell growth at 1 uM incubated for 72 hrs by MTT assay relative to control. The format is functional. To be noted: A-375, 72 h, read-out: GI. The essentials: as §1
The subject of assay [15] is MCF7. The assay can be described thus: Cytotoxicity against human MCF7 cells assessed as reduction in cell growth at 30 uM incubated for 72 hrs by MTT assay relative to control. To be noted: MCF7, 72 h, read-out: GI. The format is functional.
Assay [16] concerns A-431. The assay can be described thus: Cytotoxicity against human A431 cells assessed as reduction in cell growth at 3 uM incubated for 72 hrs by MTT assay relative to control. The format is functional. To be noted: A-431, 72 h, read-out: GI. The essentials: as §1
For assay [17], the system named is MCF7. The assay can be described thus: Cytotoxicity against human MCF7 cells assessed as reduction in cell growth incubated for 72 hrs by MTT assay. The format is functional, cell-based. The settings on record: MCF7, 72 h. The essentials:
as §1

In assay [18] the test system is MCF7. The assay can be described thus: Cytotoxicity against human MCF7 cells assessed as reduction in cell growth at 10 uM incubated for 72 hrs by MTT assay relative to control. The format is functional. The settings on record: MCF7, 72 h, read-out: GI. The procedure, abridged:
as §1

In assay [19] the test system is A-431. The assay can be described thus: Cytotoxicity against human A431 cells assessed as reduction in cell growth at 10 uM incubated for 72 hrs by MTT assay relative to control. The format is functional. The settings on record: A-431, 72 h, read-out: GI. The procedure, abridged: as §1
Assay [20] has as its system HeLa. The assay can be described thus: Cytotoxicity against human HeLa cells assessed as reduction in cell growth at 1 uM incubated for 72 hrs by MTT assay relative to control. To be noted: read-out: GI. The format is functional. The essentials: as §1
For assay [21], the system named is HeLa. The assay can be described thus: Cytotoxicity against human HeLa cells assessed as reduction in cell growth at 3 uM incubated for 72 hrs by MTT assay relative to control. The format is functional. To be noted: read-out: GI. The procedure, abridged:
as §1

Assay [22] concerns A-431. The assay can be described thus: Cytotoxicity against human A431 cells assessed as reduction in cell growth incubated for 72 hrs by MTT assay. The format is functional, cell-based. To be noted: A-431, 72 h. The procedure, abridged:
as §1

For assay [23], the system named is MCF7. The assay can be described thus: Cytotoxicity against human MCF7 cells assessed as reduction in cell growth at 1 uM incubated for 72 hrs by MTT assay relative to control. The format is functional. The settings on record: MCF7, 72 h, read-out: GI. The essentials: as §1
Assay [24] deals with A-375. The assay can be described thus: Cytotoxicity against human A375 cells assessed as reduction in cell growth incubated for 72 hrs by MTT assay. The format is functional, cell-based. The settings on record: A-375, 72 h. The procedure, abridged: as §1

As for `Cc1ccnc(/C(N)=N/NC(=S)N2CCCCCC2)c1`, the inhibition of growth at 10 µM in the assay with HeLa [1] amounted to 55.8%; in the assay with A-375 [10], 70.6%; with MCF7 [18], 60.3%; in the assay with A-431 [19] it was 55.5%. In addition, the inhibition of growth at 30 µM in the assay on A-375 [2] came out at 76.5%; with A-431 [4], 63.4%; in the assay with HeLa [12] it was 69.9%; in the assay with MCF7 [15] it was 75.9%. Also, the inhibition of growth at 1 µM with A-431 [3] was found to be 36.3%; with A-375 [14], 61.9%; in the assay with HeLa [20] it was 43.2%; in the assay on MCF7 [23], 18.2%. For the same molecule, the inhibition of growth at 100 µM in the assay with MCF7 [5] is 65.4%; in the assay on HeLa [6], 91.6%; in the assay on A-431 [11] it was 71%; with A-375 [13], 77%. For the same molecule, the inhibition of growth at 3 µM was 36.3% with MCF7 [7], 70% in the assay with A-375 [8], 36.1% in the assay on A-431 [16] and 41.9% with HeLa [21]. For the same molecule, the IC50 (usually the concentration needed to halve the response being measured) in the assay on HeLa [9] was 7 µM; in the assay with MCF7 [17] it was 6.9 µM; with A-431 [22], 8 µM; in the assay on A-375 [24], 0.8 µM.

`N/C(=N\NC(=S)N1CCCCCC1)c1ccc(F)cn1`: the inhibition of growth at 10 µM with HeLa [1] amounted to 83.2%; in the assay with A-375 [10] it was 72.2%; in the assay on MCF7 [18], 26.8%; in the assay with A-431 [19], 64.4%. Also, the inhibition of growth at 30 µM with A-375 [2] amounted to 80%; in the assay on A-431 [4] it was 81.3%; with HeLa [12], 84.5%; in the assay on MCF7 [15], 68.2%. Also, the inhibition of growth at 1 µM in the assay on A-431 [3] turned out to be 50.3%; in the assay on A-375 [14], 51.8%; with HeLa [20], 50%; in the assay on MCF7 [23] it was 16.8%. Also, the inhibition of growth at 100 µM in the assay with MCF7 [5] was determined as 79%; with HeLa [6], 85.6%; in the assay with A-431 [11], 83.5%; with A-375 [13], 85.7%. Besides, the inhibition of growth at 3 µM in the assay on MCF7 [7] worked out at 24.3%; in the assay on A-375 [8] it was 66.6%; in the assay on A-431 [16] it was 62.4%; in the assay on HeLa [21] it was 65.1%. Further, the IC50 worked out at 0.9 µM in the assay with HeLa [9], 21.1 µM in the assay on MCF7 [17], 1 µM in the assay with A-431 [22] and 0.96 µM in the assay with A-375 [24].

On to `Cc1ccnc(/C(N)=N/NC(=S)N2CCN(c3ccccn3)CC2)c1`, for which the inhibition of growth at 10 µM came out at 49.2% with HeLa [1], 76% in the assay with A-375 [10], 32.1% with MCF7 [18] and 44% in the assay with A-431 [19]. The inhibition of growth at 30 µM in the assay with A-375 [2] amounted to 79.4%; in the assay on A-431 [4] it was 65.7%; with HeLa [12], 77%; with MCF7 [15], 63.8%. Moreover, the inhibition of growth at 1 µM with A-431 [3] was found to be 28.9%; with A-375 [14], 64.4%; in the assay with HeLa [20] it was 40.4%; in the assay with MCF7 [23], 21%. In addition, the inhibition of growth at 100 µM in the assay with MCF7 [5] came to 63.4%; with HeLa [6], 85.6%; with A-431 [11] it was 75.5%; in the assay with A-375 [13], 81%. Besides, the inhibition of growth at 3 µM with MCF7 [7] was determined as 32.8%; in the assay with A-375 [8] it was 74.8%; in the assay with A-431 [16] it was 34.7%; in the assay with HeLa [21], 42.5%. Also, the IC50 in the assay with HeLa [9] came out at 10.5 µM; with MCF7 [17], 12.3 µM; in the assay with A-431 [22] it was 15.5 µM; in the assay with A-375 [24] it was 0.78 µM.
